Reference: ChEMBL document CHEMBL1141660, “Synthesis and antimycobacterial evaluation of substituted pyrazinecarboxamides” (Eur J Med Chem, 2008)
In brackets after ≈: the same amount, converted by molar mass.

Tests used:
[1] = Inhibition of photosynthetic electron transport in Spinacia oleracea chloroplasts assessed as photoreduction of 2,6-dicholorophenol-indophenol measured by decrease in oxygen evolution rate; format: functional
Summary of the method: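 Chloroplast suspension (chlorophyll 30 mg/L) in 0.02 mol/L phosphate buffer, pH 7.2, with 0.4 mol/L sucrose, 0.005 mol/L MgCl2 and 0.015 mol/L NaCl. Samples were lit by a halogen lamp (~100 W/m², 10 cm, 4-cm water filter) at 22 °C. Electron transport was followed as DCPIP photoreduction. IC50 is the molar concentration halving oxygen evolution versus the untreated control.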

[2] = tested on: Chlorella vulgaris; assay: Antialagal activity against Chlorella vulgaris Beji assessed as reduction in chlorophyll content after 7 days at 0.83 to 100 umol/L; format: functional; parameters: scale not given: the % may be the effect or the level left
Summary of the method: (§1)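 Chlorella cultures with compound added from DMSO (final ≤0.25%), against controls carrying the same DMSO level. Chlorophyll content was read relative to the control. Results are given either as IC50 (concentration giving a 50% drop in chlorophyll) or as percent of control across the 0.83–100 concentration range, with S.D.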

[3] = tested on: Mycobacterium tuberculosis; assay: Antimicrobial activity against Mycobacterium tuberculosis H37Rv ATCC 27294 at 6.25 ug/mL by microplate alamar blue assay; format: functional
[4] = tested on: Chlorella vulgaris; assay: Antialagal activity against Chlorella vulgaris Beji assessed as reduction in chlorophyll content after 7 days; format: functional, organism-based; settings: 168 h; summary of the method: as §1
[5] = Selectivity index, ratio of MIC Mycobacterium tuberculosis H37Rv ATCC 27294 to IC50 for african green monkey Vero cells; format: functional
[6] = tested on: Mycobacterium tuberculosis; assay: Antimicrobial activity against Mycobacterium tuberculosis H37Rv ATCC 27294 by microplate alamar blue assay; format: functional
[7] = tested on: Vero; assay: Cytotoxicity against african green monkey Vero cells after 72 hrs by MTT assay; format: cell-based; settings: Chlorocebus sabaeus
Summary of the method: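 Secondary screen in VERO cells. Viability was read with the CellTiter 96 non-radioactive cell proliferation assay.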

[8] = tested on: Trichophyton mentagrophytes; assay: Antifungal activity against Trichophyton mentagrophytes after 72 hrs; format: functional
[9] = tested on: Trichophyton mentagrophytes; assay: Antifungal activity against Trichophyton mentagrophytes after 120 hrs; format: functional

SMILES	IC50 [1] [µM]	Activity [2] [%]	inhibition at 6.25 µg/mL [3] [%]	IC50 [4] [µM]	Ratio [5]	MIC [6] [µg/mL]	IC50 [7] [µg/mL]	MIC [8] [µM]	MIC [9] [µM]
CC(C)(C)c1cnc(C(=O)Nc2ccc(F)cc2)cn1	524	94.5	25	–	–	–	–	–	–
O=C(Nc1cc(O)ccc1Cl)c1cnccn1	722	97.1	0	–	–	–	–	–	–
Cc1ccc(NC(=O)c2cncc(Cl)n2)cc1	1520	–	71	37.4	–	–	–	–	–
CC(C)(C)c1ncc(C(=O)Nc2ccc(F)cc2)nc1Cl	103	101.6	15	–	–	–	–	–	–
O=C(Nc1cccc(C(F)(F)F)c1)c1cncc(Cl)n1	229	–	77	12.1	–	–	–	–	–
O=C(Nc1ccc(F)cc1)c1cncc(Cl)n1	384	–	44	32.3	–	–	–	–	–
Cc1ccc(NC(=O)c2cnc(C(C)(C)C)cn2)cc1	164	91.8	61	–	–	–	–	–	–
Cc1ccc(NC(=O)c2cnc(C(C)(C)C)c(Cl)n2)cc1	73	92.9	0	–	–	–	–	–	–
O=C(Nc1ccc(F)cc1)c1cnccn1	480	89.9	0	–	–	–	–	–	–
O=C(Nc1cccc(C(F)(F)F)c1)c1cnccn1	130	91.5	99	–	>10	6.25 (≈ 23.4 µM)	> 62.5	–	–
CC(C)(C)c1cnc(C(=O)Nc2ccccc2C(F)(F)F)cn1	55	–	7	32.9	–	–	–	–	–
Cc1ccc(NC(=O)c2cnccn2)cc1	1480	–	86	70.9	–	–	–	–	–
CN(C)C(=O)Nc1ccc(Cl)c(Cl)c1 [DCMU]	1.9	–	–	7.3	–	–	–	–	–
O=C(Nc1ccccc1C(F)(F)F)c1cncc(Cl)n1	557	87.8	26	–	–	–	–	–	–
CC(C)(C)c1ncc(C(=O)Nc2cccc(C(F)(F)F)c2)nc1Cl	173	90.1	95	–	>3.2	3.13 (≈ 8.75 µM)	> 10	–	–
NC(=O)c1cnccn1 [PYRAZINAMIDE]	–	–	–	–	–	12.5 (≈ 102 µM)	–	–	–
CC(C)(C)c1ncc(C(=O)Nc2ccccc2C(F)(F)F)nc1Cl	205	94.4	6	–	–	–	–	–	–
O=C(Nc1ccccc1C(F)(F)F)c1cnccn1	376	91.7	31	–	–	–	–	–	–
CC(C)(C)c1cnc(C(=O)Nc2cc(O)ccc2Cl)cn1	–	122	0	–	–	–	–	–	–
CC(C)(C)c1ncc(C(=O)Nc2cc(O)ccc2Cl)nc1Cl	625	98	0	–	–	–	–	–	–
O=C(Nc1cc(O)ccc1Cl)c1cncc(Cl)n1	624	103	15	–	–	–	–	–	–
CC(C)(C)c1cnc(C(=O)Nc2cccc(C(F)(F)F)c2)cn1	283	85.2	23	–	–	–	–	62.5 (≈ 20.2 µg/mL)	62.5 (≈ 20.2 µg/mL)
